Experimental data as given in PMC8928501 (ACS Omega, 2022).

Target: human transferrin (Tf) (Homo sapiens, UniProt P02787)
Test: isothermal titration calorimetry
Type: binding
Outline: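 Human transferrin in the sample cell, stated as 25 μM in one place and 20 μM in another; dialyzed and degassed before loading. Test compound at 200 μM in the syringe, added by automated titration after an initial dummy injection. Binding isotherm fitted to a two-site model to obtain the thermodynamic parameters.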

Chain of human transferrin (Tf) (P02787 20-698): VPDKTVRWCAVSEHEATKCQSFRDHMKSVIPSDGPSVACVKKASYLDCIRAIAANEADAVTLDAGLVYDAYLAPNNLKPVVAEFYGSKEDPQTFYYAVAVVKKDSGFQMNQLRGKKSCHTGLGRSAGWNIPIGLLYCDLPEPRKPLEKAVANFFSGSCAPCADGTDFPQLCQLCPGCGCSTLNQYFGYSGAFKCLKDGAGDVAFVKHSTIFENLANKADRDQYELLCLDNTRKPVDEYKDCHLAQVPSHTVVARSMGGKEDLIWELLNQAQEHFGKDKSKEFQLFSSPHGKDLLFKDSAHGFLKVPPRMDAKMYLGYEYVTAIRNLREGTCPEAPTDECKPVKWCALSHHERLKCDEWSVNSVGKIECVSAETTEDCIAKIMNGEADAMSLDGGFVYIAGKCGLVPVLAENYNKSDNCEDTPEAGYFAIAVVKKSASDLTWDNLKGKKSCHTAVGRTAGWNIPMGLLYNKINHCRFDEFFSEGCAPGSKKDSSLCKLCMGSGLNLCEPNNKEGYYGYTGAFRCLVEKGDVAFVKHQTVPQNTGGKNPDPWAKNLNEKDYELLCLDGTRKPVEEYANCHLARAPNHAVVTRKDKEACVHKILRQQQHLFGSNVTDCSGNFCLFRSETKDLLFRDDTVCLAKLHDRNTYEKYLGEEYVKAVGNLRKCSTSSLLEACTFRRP

Kd: 6.9 µM
Structure (SMILES): CNCCC(Oc1ccc(C(F)(F)F)cc1)c1ccccc1 (stereo not shown) [Fluoxetine]
